Assay outcomes (PubChem)
miR122 inh = miR-122 Renilla sensor signal increase in Huh7, primary screen, miR-122 inhibitor project, cell-based, single point, plate reader; AID 602342, 2012; activation (reporter increase), % at 12.5 µM; 0.3% of 340,000 active; Huh7 miR-122 Renilla luciferase sensor, 48 h; neutral wells = 0, positive control = 100;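 active means mean replicate activation score at least 90 and every replicate individually at or above 90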;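 further: higher luciferase means less miR-122 activity so hits act as miR-122 inhibitors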
F508del corr = F508del CFTR correction, initial screen, CFBE line, single point; CFBE cells, YFP halide quenching; stimulated with forskolin plus potentiator P3; % fluorescence drop versus neutral controls; activity (quench increase), % at 7.58 µM; 0.36% of 350,000 active;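 active means mean added fluorescence quench of at least 8% versus neutral control, with both replicates also reaching 8%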;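 further: cells transiently co-express mutant CFTR-F508del with the halide-sensitive YFP; corrector assay measuring rescue of mutant channel to the surface after 24 h compound exposure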
rRNA inh HTS = reduced GFP signal of wild-type E. coli, primary screen, bacterial rRNA inhibitor project, GFP/RFP fluorescence, OD600, single point; 1.6% of 350,000 active; GFP signal change (wild-type ribosome), % (test concentration not listed); AID 720706, 2013; E. coli WT GFP vs humanized-ribosome RFP mutants, 24 h; active compounds read low; DMSO median 0, no signal -100;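 active means significant combined selectivity score with lowered wild-type GFP, culture density cut under 30%, mutant RFP and density less affected; inactive means any of these conditions unmet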
Env fusion inh = inhibitors of HIV-1 Env-driven cell-cell fusion, primary screen, HeLa-JRFL effector, CEM21 target cells, luciferase | inhibition, % at 12.3 µM | 1.1% of 360,000 active | AID 651610, 2012;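 active means mean replicate inhibition score of at least 50 and every replicate individually at or above 50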;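 further: 0% = plate neutral controls and 100% = maraviroc near 300 nM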
Cneo AK release = Cryptococcus neoformans cell lysis inducers, primary screen, AK release luminescence, single concentration | C. neoformans lysis, adenylate kinase release luminescence, 4 h; normalised: neutral wells 0, clomiphene wells 100 | lysis activity, % at 15 µM | 0.2% of 360,000 active | AID 651654, 2012;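 active means mean lysis activity across replicates of at least 80%, whatever share of replicates individually reach that level; inactive means mean lysis activity below 80%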
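Assay system: Cryptococcus neoformans yeast cells / Dosing: single-point compound dose / Timing: 4 h at 37 °C static, read 1 h later / Measured by: luminescence of released adenylate kinase using an AK detection reagent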
GSIS activator = GLuc luminescence reporter in INS-1E cells, primary screen for activators of glucose-dependent secretion of insulin; AID 743287, 2014; INS-1E GLuc reporter insulin secretion, 2-3 h; 0.61% of 370,000 active; activation, % at 16.6 µM;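 active means lowest replicate activation of at least 40%, so every replicate reaches that level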;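 further: 0% = median of neutral control wells and 100% = median of IBMX positive control wells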
* hit, by the source's call; ? = inconclusive; / = no result given; ! = not active in a repeat; [ ] = another dose, or the depositor's remark. This is a sample that favours compounds with a hit; in the whole collection about 3.1% have one here.

SMILES	miR122 inh	F508del corr	rRNA inh HTS	Env fusion inh	Cneo AK release	GSIS activator
COc1ccc(S(=O)(=O)Nc2ccc3c(c2)C(=O)N([C@@H](C)CO)C[C@@H](C)[C@H](CN(C)S(=O)(=O)c2ccc(C)cc2)OCCCC[C@@H](C)O3)cc1	2[16.7 µM]	2	-1	11[16.7 µM]	-3	7
Cc1cc(NC(=O)CSc2ncc(CO)n2Cc2ccc(F)cc2)no1	3	3	8	-8	8	3
C[C@@H]1CN([C@H](C)CO)C(=O)Cc2cc(NC(=O)Nc3ccc4c(c3)OCO4)ccc2O[C@@H]1CN(C)C(=O)Nc1cccc2ccccc12	129*[16.7 µM]	-3	0	11[16.7 µM]	0	1
Oc1ccccc1-c1nnc(SCCN2CCOCC2)n1Cc1ccccc1	241*	/	/	-1	-1	/
CCOc1cc(/C=N/NC(=O)CCn2nnc3ccccc32)ccc1O	/	2	-8	18	/	78*
CC(=O)N(C)c1ccc(OCC(O)Cn2c3ccc(Cl)cc3c3cc(Cl)ccc32)cc1 (centres undefined)	40	/	/	130*	1	/
COCC(=O)Nc1ccc2c(c1)C(=O)N(C)[C@H]1CC[C@@H](CC(=O)NCCc3ccccc3)O[C@@H]1CO2	3[16.7 µM]	2	1	-17[16.7 µM]	1	-1
CCCCNS(=O)(=O)c1ccc2nc(SCC(N)=O)[nH]c2c1	153*	1	11	16	-1	-7
Cc1c(Cl)cccc1NC(=O)N1CCCN(c2nc(-c3ccccc3)ns2)CC1	-11	4	-30	55*	1	-34
Cc1ccc2ncnc(Nc3ccc(C)c(C)c3)c2c1	/	4	-27*	/	-1	6
C[C@H]1CN(C)C(=O)c2cccc(N(C)C)c2O[C@H]1CN(C)C(=O)OC(C)(C)C	/	/	1	/	/	-14
NC(=O)NC(c1ccccc1)c1cccc2ccccc12 (centres undefined)	4	3	-33*	/	-2	-17
Cc1ccc(C(=O)NCCC2=CCCCC2)cc1S(=O)(=O)N1CCCCC1	/	-2	-17	0	0	-20
O=C(C[C@@H]1CC[C@@H]2[C@H](COC[C@H](O)CN2Cc2ccccc2F)O1)NC1CCC1	-5[16.7 µM]	-1	5	-14[16.7 µM]	0	3
CCN(CC)S(=O)(=O)c1ccc(Cl)c(NC(=S)NC(=O)C2CCCC2)c1	-2	4	-10	?	2	-48
Oc1ccccc1N=N/C(=N/Nc1ccccc1O)c1ccccc1	-8	1	-2	-19	-2	/
NC(=O)c1ccc(=O)n(C2OC(CO)C(O)C2O)c1 (centres undefined)	-4	-5	8	-130	1	-1
Cc1ccc(S(=O)(=O)/N=C(/Nc2ccccc2C)c2ccccc2)cc1	5	0	-23*	12	0	-19
COc1ccc(C[C@H]2CN3C(=NC[C@@H]3Cc3ccccc3)N2CCNC(=O)CCC2CCCCC2)cc1	-19	3	-56	-41	-1	155*
Cc1ccc2nc(NNC(=O)c3ccc4c(c3)OCCO4)sc2c1	-7	1	-56	-4	-2	/
COc1ccc(C(=O)c2ccc(OC)c(OC)c2)cc1	-5	/	/	16	-4	56*
CN1C(=O)N[C@@H]2c3ccccc3O[C@@]1(C)[C@@H]2COC(=O)c1ccccc1	/	-1	/	0[16.7 µM]	96*	/
CCOC(=O)CSC1=C(C#N)C(c2sccc2C)C(C(C)=O)=C(C)N1 (centres undefined)	/	-1	-40*	/	/	-5
O=C(C1CCC1)N1CC2(C1)[C@H](c1ccccc1)[C@@H](CO)N2Cc1ccccc1F	/	5	-4	/	/	20
C[C@H](CO)N1C[C@H](C)[C@H](CN(C)C(=O)NC2CCCCC2)Oc2ccc(NC(=O)Nc3cccc4ccccc34)cc2CC1=O	13[16.7 µM]	4	-3	-4[16.7 µM]	-4	-49
SMILES	miR122 inh	F508del corr	rRNA inh HTS	Env fusion inh	Cneo AK release	GSIS activator
Cc1noc(C)c1NC(=O)N(C)C[C@@H]1Oc2c(NC(=O)Nc3cccc4ccccc34)cccc2C(=O)N([C@@H](C)CO)C[C@@H]1C	-2[16.7 µM]	0	-8	/	10	-5
O=C(C[C@@H]1CC[C@@H]2[C@H](COC[C@H](O)CN2Cc2cccc(-c3ccncc3)c2)O1)N1CCN(c2ccccc2)CC1	-4[16.7 µM]	5	-4	/	3	-31
CCOC(=O)c1c(Nc2ccc(Cl)cc2)sc(/C=C2\C=Nc3ccccc32)c1O	107*!	2	15	-12	-1	/
CC(C)CCN1C(=O)CSCC1(C)C(=O)NC(C)C (centres undefined)	/	1	/	-1	/	43*
COc1ccc(NS(=O)(=O)c2cccc(C(=O)NNC(=O)CNC(=O)c3ccc(C)cc3)c2)cc1	/	-1	-2	68*	-8	0
CCOC(CCn1c(SCC(=O)NC2CCCC2)nc2ccccc2c1=O)OCC	/	-2	10	-7	-10	4
O=c1c(Cc2ccc(Cl)cc2Cl)c(O)ccn1Cc1ccncc1	/	-1	-35*	5	/	-2
CCOc1cc(C)cc2oc(=O)cc(-c3ccccc3)c12	5	2	-36*	/	-1	30
O=C(Cc1c(Cl)cccc1Cl)Nc1ccncc1Cl	/	0	-1	61*	2	-3
CCOC(=O)c1cnc2ccc(OCC)cc2c1N1CCN(c2ccccc2)CC1	8	/	/	12	1	71*
COc1ccc(NC(=O)Nc2ccc3c(c2)C(=O)N([C@H](C)CO)C[C@H](C)[C@@H](CN(C)S(=O)(=O)c2ccc(OC)cc2)O3)cc1	-7	2	-2	29	0	0
O=[N+]([O-])c1cccc(-c2nnc3ccc4ccccc4n23)c1	-1	/	/	/	6	55*
Cc1cccc(/C=N/NC(=O)Cc2cccs2)c1	-3	-1	-19*	2	0	-3
S=C(Nc1ccc2nsnc2c1)N1CCCCCC1	/	1	-22	5	/	11
CN1CCCCC(NC(=O)c2ccccc2)C1=O (centres undefined)	/	-1	-4	3	/	117*
C[C@@H]1CN([C@@H](C)CO)C(=O)c2cc(NC(=O)Nc3ccc(F)cc3)ccc2O[C@@H](C)CCCCO[C@H]1CN(C)Cc1ccncc1	-2[16.7 µM]	1	-1	29[16.7 µM]	0	-12
CN(c1ccccc1)c1ccc(/C=C(/CCC(=O)O)c2nc3ccccc3s2)cc1[N+](=O)[O-]	/	0	-33	-9	/	/
CC(C)C(=O)Nc1ccc2c(c1)C(=O)N(C)[C@H]1CC[C@@H](CC(=O)NCc3cccc(F)c3)O[C@H]1CO2	53[16.7 µM]	0	-3	17[16.7 µM]	-1	-7
C[C@@H]1CN([C@@H](C)CO)S(=O)(=O)c2ccc(-c3ccc(C#N)cc3)cc2O[C@H]1CN(C)Cc1cccc(F)c1	4[16.7 µM]	8.0*	-2	17[16.7 µM]	-4	-15
